The values that follow come from ChEMBL document CHEMBL1132155, “Endothelin antagonists: substituted mesitylcarboxamides with high potency and selectivity for ET(A) receptors” (J Med Chem, 1999).

The nature of series [1]: Compound was evaluated for the aqueous solubility (AS) in mg/mL (Measured in 0.2 M phosphate buffer of pH 7.4). It is filed as physicochemical. To be noted: read-out: AS. Summed up: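 Solubility measured in 0.2 M phosphate buffer, pH 7.4. Where a preformed sodium salt was used, it was measured in saline (9 mg/mL).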
Series [2] in a line: Compound was evaluated for the biological half-life when administered orally in Acute Pulmonary Hypertension Rat Model. To be noted: in vivo, po. It is filed as ADME, organism-based. Summed up: (§1)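 Adult Harlan Sprague–Dawley rats received 50 mg/kg by gavage in 0.5% high-viscosity carboxymethyl cellulose (5 mL/kg). Serial 200 μL tail-vein blood samples were taken at selected times into heparin-coated tubes. Red cells were removed by centrifugation and plasma stored at −80 °C. Plasma proteins were precipitated with acetonitrile before HPLC analysis; serum half-life was derived from these samples.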

Series [3] has as its target T1, Endothelin-1 receptor (Homo sapiens) (UniProt P25101).
T1 sequence (whole entry): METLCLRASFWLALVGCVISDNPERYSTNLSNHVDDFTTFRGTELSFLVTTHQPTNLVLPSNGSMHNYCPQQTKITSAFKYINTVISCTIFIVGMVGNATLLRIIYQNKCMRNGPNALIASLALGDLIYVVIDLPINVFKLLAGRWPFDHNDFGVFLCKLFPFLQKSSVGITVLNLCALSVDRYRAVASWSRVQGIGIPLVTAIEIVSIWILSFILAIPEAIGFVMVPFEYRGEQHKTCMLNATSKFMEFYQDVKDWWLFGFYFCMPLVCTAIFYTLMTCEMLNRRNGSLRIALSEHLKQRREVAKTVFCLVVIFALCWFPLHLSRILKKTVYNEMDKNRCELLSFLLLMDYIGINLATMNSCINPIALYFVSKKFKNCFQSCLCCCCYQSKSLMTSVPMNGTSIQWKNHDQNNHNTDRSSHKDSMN
The series can be described thus: Competitive binding to Endothelin A receptor by displacement of [125I]ET1 (Relative IC50 was calculated as IC50 of compound/IC50 of TBC11251).

Series [4] deals with Rattus norvegicus. The series is described as follows: Compound was evaluated for the effective oral dose in Acute Pulmonary Hypertension Rat Model after administering 2 hours prior to experiment. It is filed as functional. The essentials: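 Rat model of acute hypoxia-induced pulmonary hypertension. Compound given orally 2 h before hypoxia. Reported value is the lowest tested dose giving 90–100% inhibition of mean pulmonary arterial pressure; mean systemic arterial pressure and heart rate were also monitored. Some entries give % inhibition at 5 mg/kg.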

The target of series [5] is Endothelin receptor, ET-A/ET-B (Homo sapiens) (UniProt P24530+P25101). The series is described as follows: Compound was evaluated for the selectivity of ET-A receptors (ET-B IC50/ ET-A IC50). It is filed as protein assay.
Series [6] has as its system Rattus norvegicus. The series can be described thus: Compound was evaluated for the biological half-life when administered orally in Acute Pulmonary Hypertension Rat Model; NM=Not measurable (T1/2 h). It is filed as ADME, organism-based. To be noted: in vivo, po. The essentials: as §1

In general, half-life refers to the time needed for the level to fall by half in the phase considered. Low readings indicate rapid decline, high ones slow decline.

SMILES strings stand for the structures. Converted amounts (≈) assume the structure as drawn.

Chain of Endothelin receptor, ET-A/ET-B (Homo sapiens) (P24530 whole entry, looked up, one chain of several): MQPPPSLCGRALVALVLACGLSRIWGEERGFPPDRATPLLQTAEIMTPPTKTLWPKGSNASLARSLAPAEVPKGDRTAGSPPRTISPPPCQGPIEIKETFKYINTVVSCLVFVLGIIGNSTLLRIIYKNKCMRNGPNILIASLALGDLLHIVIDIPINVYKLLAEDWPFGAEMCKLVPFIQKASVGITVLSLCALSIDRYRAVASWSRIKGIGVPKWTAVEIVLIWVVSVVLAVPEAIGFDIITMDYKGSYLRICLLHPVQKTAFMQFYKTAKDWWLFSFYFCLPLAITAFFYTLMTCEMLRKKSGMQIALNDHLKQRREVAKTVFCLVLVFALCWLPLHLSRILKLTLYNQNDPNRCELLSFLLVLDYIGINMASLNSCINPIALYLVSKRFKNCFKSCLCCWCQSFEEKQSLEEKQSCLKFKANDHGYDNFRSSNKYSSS

For `Cc1cc(C)c(NC(=O)c2sccc2S(=O)(=O)Nc2onc(C)c2Cl)c(C)c1CC#N`, in series [1], the solubility is under 10 mg/mL. For the same compound, in series [2], the half-life was 2.3 h. Also, the Relative ET-A IC50 in series [3] was 0.08. For the same compound, in series [4], the Effective dose was determined as 5 mg/kg. The Selectivity in series [5] turned out to be 32900.
`COC(=O)Oc1c(C)cc(C)c(NC(=O)c2sccc2S(=O)(=O)Nc2onc(C)c2Cl)c1C`: the T1/2 entry in series [6] is “Not Active”. For the same compound, the Relative ET-A IC50 in series [3] is 0.05. In series [5], this compound displayed a Selectivity of 22200.
For `Cc1cc(C)c(NC(=O)c2sccc2S(=O)(=O)Nc2onc(C)c2Cl)c(C)c1O`, the solubility in series [1] is 83 mg/mL (≈ 182 mM). This compound gave a half-life in series [2] of 7.3 h. For the same compound, the Relative ET-A IC50 in series [3] is 0.11. In series [4], this compound displayed an Effective dose of 5 mg/kg. The same compound had a Selectivity in series [5] of 10900.
Regarding `CC(=O)OCc1c(C)cc(C)c(NC(=O)c2sccc2S(=O)(=O)Nc2onc(C)c2Cl)c1C`, the half-life in series [2] is 0.5 h. Besides, the Relative ET-A IC50 in series [3] was 0.06. This compound came in with an Effective dose in series [4] of 5 mg/kg. This compound returned a Selectivity in series [5] of 850000.
On to `Cc1cc(C)c(NC(=O)c2sccc2S(=O)(=O)Nc2onc(C)c2Cl)c(C)c1CO`, for which the solubility in series [1] amounted to 65 mg/mL (≈ 138 mM). The half-life in series [2] was 1.4 h. The Relative ET-A IC50 in series [3] is 0.04. The compound also registered an Effective dose in series [4] of 15 mg/kg. Besides, the Selectivity in series [5] was 111000.
In the case of `Cc1cc2c(cc1CC(=O)c1sccc1S(=O)(=O)Nc1onc(C)c1Cl)OCO2` [SITAXENTAN], in series [1], the solubility was under 10 mg/mL. The half-life in series [2] is 4.1 h. Moreover, the Relative ET-A IC50 in series [3] is 1. The compound also registered an Effective dose in series [4] of 5 mg/kg. Moreover, the Selectivity in series [5] turned out to be 3210.
Turning to `Cc1cc(C)c(OC(N)=O)c(C)c1NC(=O)c1sccc1S(=O)(=O)Nc1onc(C)c1Cl`, the T1/2 entry in series [6] was “Not Active”. Moreover, the Relative ET-A IC50 in series [3] is 0.34. This compound yielded a Selectivity in series [5] of 6700.
`Cc1cc(C)c(S(N)(=O)=O)c(C)c1NC(=O)c1sccc1S(=O)(=O)Nc1onc(C)c1Cl`: in series [1], the solubility is 30 mg/mL (≈ 57.8 mM). In series [2], this compound gave a half-life of 1.5 h. In series [3], the Relative ET-A IC50 was 0.06. In addition, the Effective dose in series [4] turned out to be 5 mg/kg. This compound yielded a Selectivity in series [5] of 27800.
